Results on six compounds are retold here after ChEMBL document CHEMBL3244243, “Mitomycin antibiotics. Synthesis and activity of 1,2-disubstituted mitosenes” (J Med Chem, 1977).

The structures appear in SMILES notation. The source made the active and inactive calls. No cut-off for these calls is given here. A value given as a limit tells only on which side of the number the result lay.

In series [1] the test system is Escherichia coli. The experiment in a line: Antibacterial activity against Escherichia coli K-12 assessed as zone of inhibition by disk-plate assay. The series is classed as functional.
In series [2] the test system is Escherichia coli. The experiment in a line: Antibacterial activity against Escherichia coli B A9885 assessed as zone of inhibition by disk-plate assay. It is filed as functional.
The next series deals with Bacillus subtilis. The experiment in a line: Antibacterial activity against Bacillus subtilis assessed as zone of inhibition by disk-plate assay. It is filed as functional.
For another series, the system named is Klebsiella pneumoniae. The experiment in a line: Antibacterial activity against Klebsiella pneumoniae assessed as zone of inhibition by disk-plate assay. It is filed as functional.
In series [3] the test system is Staphylococcus aureus. Description: Antibacterial activity against Staphylococcus aureus Smith P assessed as zone of inhibition by disk-plate assay. It is filed as functional.
Series [4] concerns Staphylococcus aureus. The experiment in a line: Antibacterial activity against Staphylococcus aureus 209P assessed as zone of inhibition by disk-plate assay. The series is classed as functional.
In a further series the test system is Enterococcus faecalis. The experiment in a line: Antibacterial activity against Streptococcus faecalis P1377 assessed as zone of inhibition by disk-plate assay. The series is classed as functional.
For another series, the system named is Micrococcus luteus. Description: Antibacterial activity against Sarcina lutea assessed as zone of inhibition by disk-plate assay. It is filed as functional.
Series [5] deals with Mycolicibacterium smegmatis. Description: Antibacterial activity against Mycobacterium smegmatis 607 assessed as zone of inhibition by disk-plate assay. It is filed as functional.
A short description of series [6]: Induction of lambda-bacteriophage expression in Escherichia coli assessed as induction of plaques at 3.1 ug/ml relative to control. It is filed as functional, Enterobacteria phage lambda.
Series [7] is described as follows: (§1) Induction of lambda-bacteriophage expression in Escherichia coli assessed as induction of plaques at 0.8 ug/ml relative to control. It is filed as functional, Enterobacteria phage lambda.
The nature of series [8]: (§2) Induction of lambda-bacteriophage expression in Escherichia coli assessed as induction of plaques at 0.2 ug/ml relative to control. It is filed as functional, Enterobacteria phage lambda.
Series [9] has as its system Enterobacteria phage lambda. Described as §1. It is filed as functional.
Series [10] deals with Enterobacteria phage lambda. The series is described as §2. The series is classed as functional.
In series [11] the test system is Enterobacteria phage lambda. The experiment in a line: (§3) Induction of lambda-bacteriophage expression in Escherichia coli assessed as induction of plaques at 0.05 ug/ml relative to control. It is filed as functional.
A short description of series [12]: Induction of lambda-bacteriophage expression in Escherichia coli assessed as induction of plaques at 0.0125 ug/ml relative to control. The series is classed as functional, Enterobacteria phage lambda.
Series [13] in a line: Induction of lambda-bacteriophage expression in Escherichia coli assessed as induction of plaques at 0.003 ug/ml relative to control. The series is classed as functional, Enterobacteria phage lambda.
The test system of series [14] is Escherichia coli. The experiment in a line: Toxicity in lambda-bacteriophage infected Escherichia coli at 0.8 ug/ml. The series is classed as organism-based. The note with it: in vivo.
Series [15] has as its system Escherichia coli. The experiment in a line: Toxicity in lambda-bacteriophage infected Escherichia coli at 0.2 ug/ml. It is filed as organism-based. The following applies: in vivo.
For series [16], the system named is Escherichia coli. The experiment in a line: Toxicity in lambda-bacteriophage infected Escherichia coli at 0.05 ug/ml. The following applies: in vivo. It is filed as organism-based.
For series [17], the system named is Escherichia coli. Description: Toxicity in lambda-bacteriophage infected Escherichia coli at 0.0125 ug/ml. The series is classed as organism-based. The note with it: in vivo.
For series [18], the system named is P388. The experiment in a line: Antitumor activity against mouse P388 cells allografted CDF mouse assessed as increase in maximum survival time at 3.2 mg/kg treated on days 1 and 5 following tumor implantation relative to saline treated control. The series is classed as functional. The method in brief: (§4)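 Male CDF mice implanted intraperitoneally with 10⁶ P388 ascites leukemia cells; compound given on days 1 and 5 after tumor inoculum. Increase in maximum survival time calculated against saline-treated controls. Six mice per treated group, ten mice in the control group.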

Series [19] concerns P388. Description: Antitumor activity against mouse P388 cells allografted CDF mouse assessed as increase in maximum survival time at 6.4 mg/kg treated on days 1 and 5 following tumor implantation relative to saline treated control. The series is classed as functional. The method in brief: as §4
For series [20], the system named is Escherichia coli. Description: Toxicity in lambda-bacteriophage infected Escherichia coli at 3.1 ug/ml. It is filed as organism-based. The following applies: in vivo.
A short description of series [21]: as §3. The series is classed as functional, Enterobacteria phage lambda.
For series [22], the system named is P388. Description: Antitumor activity against mouse P388 cells allografted CDF mouse assessed as increase in maximum survival time at 12.8 mg/kg treated on days 1 and 5 following tumor implantation relative to saline treated control. It is filed as functional, organism-based. More on the design: dose 12.8 mg/kg. The method, boiled down: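 CDF male mice inoculated intraperitoneally with 10⁶ P388 ascites leukemia cells. Compound given at 12.8 mg/kg on days 1 and 5 after tumor inoculum. Six mice per compound group and ten mice in the saline control group. Read-out is percent increase in maximum survival time over the saline controls.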

Regarding `COC1=C(C)C(=O)c2c(c(COC(N)=O)c3n2CC[C@H]3O)C1=O`, the “diameter of the inhibition zone (DIZ)” value in the series on Escherichia coli [1] was 0 mm; in the series on Escherichia coli [2] it was 0 mm; with Bacillus subtilis it was 19 mm; in the series with Klebsiella pneumoniae, 0 mm; with Staphylococcus aureus [3], 17 mm; in the series with Staphylococcus aureus [4], 17 mm. Also, the “diameter of the inhibition zone (DIZ)” value is given as 17 mm in the series with Enterococcus faecalis, 14 mm with Micrococcus luteus and 0 mm in series [5]. Moreover, the Ratio was determined as 6.9 in series [6], 2.9 in series [7] and 1.3 in [8].

With `COC1=C(C)C(=O)c2c(c(COC(N)=O)c3n2C[C@@H](NC(C)=O)[C@H]3OC(C)=O)C1=O`, the “diameter of the inhibition zone (DIZ)” value with Escherichia coli [1] is 0 mm; in the series on Escherichia coli [2], 0 mm; with Bacillus subtilis it was 0 mm; with Klebsiella pneumoniae it was 0 mm; in the series with Staphylococcus aureus [3], 5 mm; in the series on Staphylococcus aureus [4] it was 5 mm. In addition, the “diameter of the inhibition zone (DIZ)” value in the series with Enterococcus faecalis is 0 mm; with Micrococcus luteus, 9 mm; in [5], 0 mm. Also, the figures for the Ratio in [6], in series [7] and in series [8] were 1.6, 1.1 and 0.8, respectively.

Regarding `COC1=C(C)C(=O)C2=C(C1=O)[C@@H](COC(N)=O)[C@@]1(OC)[C@H]3N[C@H]3CN21` [MITOMYCIN A], the “diameter of the inhibition zone (DIZ)” value with Escherichia coli [1] is on record as 8 mm; in the series with Escherichia coli [2], 13 mm; with Bacillus subtilis it was over 22 mm; with Klebsiella pneumoniae it was 16 mm; with Staphylococcus aureus [3], 24 mm; in the series on Staphylococcus aureus [4] it was 23 mm. In addition, the entries for the “diameter of the inhibition zone (DIZ)” value (in the series on Enterococcus faecalis; in the series on Micrococcus luteus; in series [5]) were 21 mm, over 25 mm and 21 mm, respectively. Further, the result in series [9], in series [10] and in series [11] was Active. The Ratio in series [12] is on record as 31.1; in [13], 7.4. Further, the Activity result in the series with Escherichia coli [14], in the series with Escherichia coli [15], in the series on Escherichia coli [16] and with Escherichia coli [17] was “Toxic” throughout. Moreover, the survival at 3.2 mg/kg in the series on P388 [18] worked out at 80%.

On to `COC1=C(C)C(=O)c2c(c(COC(N)=O)c3n2CC[C@H]3OC(C)=O)C1=O`, for which the “diameter of the inhibition zone (DIZ)” value with Escherichia coli [1] stood at 0 mm; in the series with Escherichia coli [2], 1 mm; in the series with Bacillus subtilis it was 23 mm; in the series with Klebsiella pneumoniae, 0 mm; with Staphylococcus aureus [3], 17 mm; in the series on Staphylococcus aureus [4] it was 15 mm. Also, the “diameter of the inhibition zone (DIZ)” value in the series with Enterococcus faecalis is listed as 16 mm; in the series with Micrococcus luteus, 14 mm; in series [5], 7 mm. The Ratio was found to be 24.5 in [6], 13.2 in series [7] and 4.3 in [8]. For the same compound, the survival at 6.4 mg/kg in the series on P388 [19] worked out at 65%.

Take `COC1=C(C)C(=O)c2c(c(COC(N)=O)c3n2C[C@@H](N)[C@H]3O)C1=O`: the “diameter of the inhibition zone (DIZ)” value in the series with Escherichia coli [1] was determined as 0 mm; with Escherichia coli [2], 2 mm; with Bacillus subtilis it was 8 mm; in the series on Klebsiella pneumoniae it was 0 mm; in the series with Staphylococcus aureus [3], 11 mm; in the series on Staphylococcus aureus [4] it was 9 mm. Also, the “diameter of the inhibition zone (DIZ)” value in the series on Enterococcus faecalis is 6 mm; in the series with Micrococcus luteus, 9 mm; in series [5], 4 mm. The Ratio in [6] came to 16.7; in [7], 4.1; in series [8], 1.4. Besides, the Activity result in the series with Escherichia coli [20] and with Escherichia coli [14] was “Toxic” throughout.

As for `CNC(=O)OCc1c2c(n3c1[C@H](NC(C)=O)[C@H](OC(C)=O)C3)C(=O)C(C)=C(OC)C2=O` (relative stereo), the “diameter of the inhibition zone (DIZ)” value in the series with Escherichia coli [1] amounted to 0 mm; in the series on Escherichia coli [2] it was 0 mm; in the series with Bacillus subtilis, 14 mm; with Klebsiella pneumoniae, 0 mm; in the series on Staphylococcus aureus [3] it was 15 mm; in the series on Staphylococcus aureus [4] it was 13 mm. Besides, the “diameter of the inhibition zone (DIZ)” value amounted to 13 mm in the series on Enterococcus faecalis, 13 mm in the series with Micrococcus luteus and 0 mm in series [5]. The Ratio turned out to be 1.6 in series [7]; 1.1 in series [8]; 1.4 in series [21]; 1.2 in [12]; 1.6 in series [13]. The result in the series with P388 [22] was inactive.
